Measured values from ChEMBL document CHEMBL1137811, “Four new bromotryptamine derivatives from the marine bryozoan Flustra foliacea” (J Nat Prod, 2002).
Active and inactive are the calls of the source.

Columns and labels:
Format in all cases: cell-based
Conditions in all cases: Oocyte
[1] = target: Sodium channel protein type 2 subunit alpha (Rattus norvegicus) (UniProt P04775); experiment: Blockade of voltage-activated rat brain Nav1.2 sodium channel type 2 channel expressed in Xenopus laevis oocytes assessed as effect on evoked current by two-electrode voltage clamp method
Chain of Sodium channel protein type 2 subunit alpha (Rattus norvegicus) (P04775 whole entry, looked up): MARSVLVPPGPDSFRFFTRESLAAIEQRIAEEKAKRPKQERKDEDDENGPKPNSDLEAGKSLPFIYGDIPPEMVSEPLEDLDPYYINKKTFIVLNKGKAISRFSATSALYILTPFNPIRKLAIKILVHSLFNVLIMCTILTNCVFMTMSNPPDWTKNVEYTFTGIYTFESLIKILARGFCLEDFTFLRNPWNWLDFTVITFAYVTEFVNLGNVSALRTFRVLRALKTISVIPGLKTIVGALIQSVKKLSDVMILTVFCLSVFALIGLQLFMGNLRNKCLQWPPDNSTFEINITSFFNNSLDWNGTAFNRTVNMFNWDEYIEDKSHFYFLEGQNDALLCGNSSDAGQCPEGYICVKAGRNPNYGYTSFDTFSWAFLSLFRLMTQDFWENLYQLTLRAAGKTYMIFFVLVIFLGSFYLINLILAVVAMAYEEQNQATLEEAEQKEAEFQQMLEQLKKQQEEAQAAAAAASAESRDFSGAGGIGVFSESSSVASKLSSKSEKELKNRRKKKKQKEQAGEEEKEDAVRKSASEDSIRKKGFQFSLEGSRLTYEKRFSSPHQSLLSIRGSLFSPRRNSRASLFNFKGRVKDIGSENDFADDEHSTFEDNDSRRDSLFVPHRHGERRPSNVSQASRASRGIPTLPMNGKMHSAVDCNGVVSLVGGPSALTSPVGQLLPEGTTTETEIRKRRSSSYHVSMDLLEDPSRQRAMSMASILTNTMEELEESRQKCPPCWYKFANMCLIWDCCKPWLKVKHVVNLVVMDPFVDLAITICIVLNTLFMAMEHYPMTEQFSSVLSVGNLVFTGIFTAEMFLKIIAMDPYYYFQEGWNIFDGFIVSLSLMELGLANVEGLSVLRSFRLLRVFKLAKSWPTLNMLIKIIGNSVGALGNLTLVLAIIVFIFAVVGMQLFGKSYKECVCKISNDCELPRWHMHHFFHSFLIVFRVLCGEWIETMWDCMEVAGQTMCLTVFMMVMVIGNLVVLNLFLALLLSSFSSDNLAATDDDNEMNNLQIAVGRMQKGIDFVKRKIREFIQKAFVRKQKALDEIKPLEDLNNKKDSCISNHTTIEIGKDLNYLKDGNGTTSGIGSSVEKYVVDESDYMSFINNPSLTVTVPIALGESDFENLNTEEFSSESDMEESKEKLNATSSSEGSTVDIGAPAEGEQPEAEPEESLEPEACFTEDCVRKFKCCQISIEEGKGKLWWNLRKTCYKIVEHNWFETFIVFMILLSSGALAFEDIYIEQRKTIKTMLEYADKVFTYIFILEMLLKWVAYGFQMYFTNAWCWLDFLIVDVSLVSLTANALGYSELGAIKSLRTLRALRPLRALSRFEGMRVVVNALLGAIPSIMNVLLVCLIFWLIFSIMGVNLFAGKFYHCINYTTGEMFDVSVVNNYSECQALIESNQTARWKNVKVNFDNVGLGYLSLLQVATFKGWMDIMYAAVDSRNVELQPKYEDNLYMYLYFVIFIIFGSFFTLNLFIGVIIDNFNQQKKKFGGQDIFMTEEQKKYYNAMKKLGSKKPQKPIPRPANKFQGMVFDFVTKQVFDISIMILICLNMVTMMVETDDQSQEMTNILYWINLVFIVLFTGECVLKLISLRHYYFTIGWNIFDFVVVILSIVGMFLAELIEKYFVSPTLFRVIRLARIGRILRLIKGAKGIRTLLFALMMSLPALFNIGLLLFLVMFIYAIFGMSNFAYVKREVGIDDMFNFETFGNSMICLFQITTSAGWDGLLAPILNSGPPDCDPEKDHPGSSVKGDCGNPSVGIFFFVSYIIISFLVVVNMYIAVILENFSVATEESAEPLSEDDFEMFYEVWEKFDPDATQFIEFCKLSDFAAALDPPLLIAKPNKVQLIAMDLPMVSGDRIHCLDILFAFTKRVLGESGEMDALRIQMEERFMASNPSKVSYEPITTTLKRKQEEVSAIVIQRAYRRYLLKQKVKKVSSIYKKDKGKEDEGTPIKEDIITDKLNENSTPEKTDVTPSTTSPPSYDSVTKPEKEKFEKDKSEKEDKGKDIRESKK
Outline: (§1)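 Channels expressed in Xenopus laevis oocytes from injected cRNA (rat Kv1.1, rat Kv1.4 or rat brain type II Na channel), incubated 1-5 days. Vitelline membrane removed. Two-electrode voltage clamp, whole-cell currents; 2 M KCl electrodes, 0.6-1.0 MΩ. Filtered 1 kHz, sampled 4 kHz, P/n leak subtraction. Bath: frog Ringer's, pH 7.2. Compounds from DMSO stock, final up to 10 μM in bath; DMSO-only control.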

[2] = target: Potassium voltage-gated channel subfamily A member 1 (Rattus norvegicus) (UniProt P10499); experiment: Blockade of voltage-activated rat Kv1.1 potassium channel expressed in Xenopus laevis oocytes assessed as effect on evoked current upto 10 uM by two-electrode voltage clamp method; outline: as §1
Chain of Potassium voltage-gated channel subfamily A member 1 (Rattus norvegicus) (P10499 whole entry): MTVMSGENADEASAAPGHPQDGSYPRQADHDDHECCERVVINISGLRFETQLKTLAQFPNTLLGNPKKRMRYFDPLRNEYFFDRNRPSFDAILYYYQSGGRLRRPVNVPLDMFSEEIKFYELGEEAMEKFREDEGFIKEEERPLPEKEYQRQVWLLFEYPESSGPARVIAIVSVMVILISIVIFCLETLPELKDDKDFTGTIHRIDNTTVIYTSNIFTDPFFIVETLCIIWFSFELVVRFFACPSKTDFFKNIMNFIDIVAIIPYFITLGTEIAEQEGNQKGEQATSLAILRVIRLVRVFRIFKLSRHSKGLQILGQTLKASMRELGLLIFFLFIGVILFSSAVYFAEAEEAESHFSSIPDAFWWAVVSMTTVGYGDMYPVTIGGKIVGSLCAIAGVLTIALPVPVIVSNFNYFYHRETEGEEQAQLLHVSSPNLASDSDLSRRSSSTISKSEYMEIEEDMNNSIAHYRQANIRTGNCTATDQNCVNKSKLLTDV

[3] = target: Potassium voltage-gated channel subfamily A member 4 (Rattus norvegicus) (UniProt P15385); experiment: Blockade of voltage-activated rat Kv1.4 potassium channel expressed in Xenopus laevis oocytes assessed as effect on evoked current upto 10 uM by two-electrode voltage clamp method; outline: as §1
Chain of Potassium voltage-gated channel subfamily A member 4 (Rattus norvegicus) (P15385 whole entry): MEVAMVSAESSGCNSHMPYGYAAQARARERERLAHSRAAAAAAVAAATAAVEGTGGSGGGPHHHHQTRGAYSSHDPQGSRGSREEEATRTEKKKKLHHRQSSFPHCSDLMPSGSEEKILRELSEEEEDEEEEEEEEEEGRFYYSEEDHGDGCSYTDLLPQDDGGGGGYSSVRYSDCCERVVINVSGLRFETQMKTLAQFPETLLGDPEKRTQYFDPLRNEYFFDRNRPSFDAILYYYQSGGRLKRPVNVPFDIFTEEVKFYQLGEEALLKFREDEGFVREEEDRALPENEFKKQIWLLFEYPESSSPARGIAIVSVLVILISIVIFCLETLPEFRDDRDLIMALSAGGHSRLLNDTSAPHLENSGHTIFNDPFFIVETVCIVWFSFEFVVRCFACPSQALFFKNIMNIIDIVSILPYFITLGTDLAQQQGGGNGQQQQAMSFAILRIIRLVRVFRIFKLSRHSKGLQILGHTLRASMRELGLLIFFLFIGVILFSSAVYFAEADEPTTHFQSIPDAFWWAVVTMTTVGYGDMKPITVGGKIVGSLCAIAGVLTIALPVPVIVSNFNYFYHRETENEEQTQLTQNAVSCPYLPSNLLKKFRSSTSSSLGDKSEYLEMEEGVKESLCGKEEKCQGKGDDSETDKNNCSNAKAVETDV

Measured: Activity

C=CC(C)(C)[C@@]12CCN(C)C1=Nc1cc(Br)ccc12
inactive: all assays above

C=CC(C)(C)c1[nH]c2cc(Br)ccc2c1CCNC
inactive: all assays above

C=CC(C)(C)[C@@]12CCN(C)[C@@H]1Nc1cc(Br)ccc12
inactive: all assays above

C=CC(C)(C)[C@@]12CCN(C)[C@@H]1N(CC=C(C)C)c1cc(Br)ccc12
inactive: all assays above
